Data: ChEMBL document CHEMBL4342471, “Discovery of Thieno[2,3-d]pyrimidine-Based Hydroxamic Acid Derivatives as Bromodomain-Containing Protein 4/Histone Deacetylase Dual Inhibitors Induce Autophagic Cell Death in Colorectal Carcinoma Cells” (J Med Chem, 2020)
pIC50: −log10 of the molar value. Activity calls are given as the source filed them. The calls are words filed in the database; no cut-off is given here.

How the values were obtained:
[1] = molecular target: T1, Bromodomain-containing protein 4 (Homo sapiens, UniProt O60885); assay: Inhibition of GST-tagged BRD4 bromodomain (unknown origin) using biotinylated histone H4KAc peptide (1 to 21 residues) as substrate by HTRF assay
[2] = system: DLD-1; assay: Antiproliferative activity against human DLD1 cells assessed as reduction in cell viability measured after 24 to 48 hrs by MTT assay; assay type: functional, cell-based
[3] = molecular target: Bromodomain-containing protein 2 (Homo sapiens, UniProt P25440); assay: Inhibition of human recombinant His-tagged BRD2 BD1 domain expressed in Escherichia coli BL21(DE3)-R3-pRARE2 cells by AlphaScreen assay
Bromodomain-containing protein 2, sequence (P25440 whole entry, the tested form may be a part): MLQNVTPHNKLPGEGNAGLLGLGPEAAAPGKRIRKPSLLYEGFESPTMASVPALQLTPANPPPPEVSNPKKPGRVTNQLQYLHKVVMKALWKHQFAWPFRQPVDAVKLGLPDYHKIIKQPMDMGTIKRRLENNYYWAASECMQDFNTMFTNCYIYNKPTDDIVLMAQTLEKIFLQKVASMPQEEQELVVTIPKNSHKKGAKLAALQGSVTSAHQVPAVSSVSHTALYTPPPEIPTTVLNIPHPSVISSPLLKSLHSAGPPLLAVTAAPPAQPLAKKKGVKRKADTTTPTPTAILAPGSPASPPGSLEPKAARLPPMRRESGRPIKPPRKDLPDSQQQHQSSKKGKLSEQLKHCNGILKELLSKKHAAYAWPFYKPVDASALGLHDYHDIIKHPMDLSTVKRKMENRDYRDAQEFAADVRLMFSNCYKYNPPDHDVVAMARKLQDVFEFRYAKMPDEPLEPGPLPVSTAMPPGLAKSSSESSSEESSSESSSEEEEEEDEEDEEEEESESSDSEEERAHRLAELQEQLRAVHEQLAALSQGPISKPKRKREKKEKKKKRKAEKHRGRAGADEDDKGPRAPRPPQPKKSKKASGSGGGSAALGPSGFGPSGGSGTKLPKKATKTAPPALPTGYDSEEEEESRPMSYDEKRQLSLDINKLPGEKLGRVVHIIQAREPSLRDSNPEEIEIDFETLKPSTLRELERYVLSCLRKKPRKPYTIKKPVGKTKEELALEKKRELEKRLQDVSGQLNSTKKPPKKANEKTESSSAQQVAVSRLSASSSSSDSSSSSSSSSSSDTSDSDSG

[4] = molecular target: Histone deacetylase 11 (Homo sapiens, UniProt Q96DB2); assay: Inhibition of HDAC11 (unknown origin) using biotinylated histone H3 KAc peptide (1 to 21 residues) as substrate by HTRF assay
Histone deacetylase 11, sequence (Q96DB2 whole entry, the tested form may be a part): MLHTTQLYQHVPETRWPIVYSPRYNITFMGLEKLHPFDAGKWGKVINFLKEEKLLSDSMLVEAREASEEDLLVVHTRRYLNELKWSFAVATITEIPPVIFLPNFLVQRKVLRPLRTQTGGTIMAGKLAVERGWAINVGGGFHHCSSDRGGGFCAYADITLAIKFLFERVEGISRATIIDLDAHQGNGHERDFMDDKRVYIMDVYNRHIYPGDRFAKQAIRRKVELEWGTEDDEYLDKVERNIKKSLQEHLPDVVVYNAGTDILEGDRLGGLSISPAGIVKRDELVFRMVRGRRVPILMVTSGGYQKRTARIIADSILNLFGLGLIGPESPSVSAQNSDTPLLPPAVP

[5] = molecular target: Histone deacetylase 5 (Homo sapiens, UniProt Q9UQL6); assay: Inhibition of HDAC5 (unknown origin) using biotinylated histone H3 KAc peptide (1 to 21 residues) as substrate by HTRF assay
Histone deacetylase 5, sequence (Q9UQL6 whole entry, the tested form may be a part): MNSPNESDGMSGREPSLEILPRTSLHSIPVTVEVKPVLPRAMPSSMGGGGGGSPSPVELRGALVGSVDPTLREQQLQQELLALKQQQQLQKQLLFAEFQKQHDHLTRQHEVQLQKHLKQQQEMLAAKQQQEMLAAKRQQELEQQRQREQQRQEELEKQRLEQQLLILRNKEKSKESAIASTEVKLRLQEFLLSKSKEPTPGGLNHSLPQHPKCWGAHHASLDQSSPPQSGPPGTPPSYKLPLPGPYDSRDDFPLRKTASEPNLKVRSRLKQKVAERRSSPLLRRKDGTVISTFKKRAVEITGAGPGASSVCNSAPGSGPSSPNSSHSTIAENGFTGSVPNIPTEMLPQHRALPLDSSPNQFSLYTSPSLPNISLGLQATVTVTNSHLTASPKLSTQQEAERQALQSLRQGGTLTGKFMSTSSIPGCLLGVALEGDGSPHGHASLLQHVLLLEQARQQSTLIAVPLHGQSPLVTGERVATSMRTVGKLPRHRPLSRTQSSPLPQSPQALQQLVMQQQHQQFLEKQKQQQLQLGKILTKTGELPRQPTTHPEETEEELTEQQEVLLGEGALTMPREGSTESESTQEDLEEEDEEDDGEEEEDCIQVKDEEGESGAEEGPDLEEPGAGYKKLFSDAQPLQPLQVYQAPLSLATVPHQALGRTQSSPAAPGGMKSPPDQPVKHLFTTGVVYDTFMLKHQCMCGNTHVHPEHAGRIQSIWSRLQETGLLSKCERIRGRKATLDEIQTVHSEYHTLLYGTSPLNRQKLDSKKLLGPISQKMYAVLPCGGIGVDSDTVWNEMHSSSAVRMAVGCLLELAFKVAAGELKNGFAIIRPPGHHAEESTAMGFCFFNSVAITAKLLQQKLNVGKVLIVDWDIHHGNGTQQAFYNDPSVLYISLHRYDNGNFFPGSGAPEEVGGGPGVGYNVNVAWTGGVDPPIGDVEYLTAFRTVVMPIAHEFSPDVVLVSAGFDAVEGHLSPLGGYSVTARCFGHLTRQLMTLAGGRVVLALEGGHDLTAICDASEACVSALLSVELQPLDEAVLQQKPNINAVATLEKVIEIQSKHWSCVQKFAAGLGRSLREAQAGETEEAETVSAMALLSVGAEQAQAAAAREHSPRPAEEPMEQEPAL

[6] = molecular target: Histone deacetylase 1 (Homo sapiens, UniProt Q13547); assay: Inhibition of HDAC1 (unknown origin) using biotinylated histone H3 KAc peptide (1 to 21 residues) as substrate by HTRF assay
Histone deacetylase 1, sequence (Q13547 whole entry, the tested form may be a part): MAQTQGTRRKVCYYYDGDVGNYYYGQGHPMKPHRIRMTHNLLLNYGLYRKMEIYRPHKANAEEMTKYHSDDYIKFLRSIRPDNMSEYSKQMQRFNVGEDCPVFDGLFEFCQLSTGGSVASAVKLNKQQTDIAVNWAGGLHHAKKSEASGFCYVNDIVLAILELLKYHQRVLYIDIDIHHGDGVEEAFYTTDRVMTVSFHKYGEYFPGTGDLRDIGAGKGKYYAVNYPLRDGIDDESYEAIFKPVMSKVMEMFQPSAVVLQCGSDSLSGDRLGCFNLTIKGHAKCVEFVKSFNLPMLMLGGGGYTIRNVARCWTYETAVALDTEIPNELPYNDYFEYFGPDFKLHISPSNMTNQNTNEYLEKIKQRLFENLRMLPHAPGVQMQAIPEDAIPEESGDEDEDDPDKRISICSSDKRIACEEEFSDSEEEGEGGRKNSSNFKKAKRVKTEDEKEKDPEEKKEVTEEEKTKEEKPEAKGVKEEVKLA

[7] = system: HCT-116; assay: Induction of apoptosis in human HCT116 cells assessed as apoptotic cells at 0.2 uM by Annexin-V FITC/propidium iodide staining-based flow cytometry (reference value: 6.3 +/- 0.4 %); assay type: functional
[8] = species: Homo sapiens; assay: Inhibition of BRD4/HDAC in human HCT116 cells assessed as increase in PARP cleavage at 0.2 to 0.5 uM measured after 24 hrs by Western blot analysis; assay type: cell-based
[9] = species: Homo sapiens; assay: Inhibition of BRD4/HDAC in human HCT116 cells assessed as increase in caspase 3 cleavage at 0.2 to 0.5 uM measured after 24 hrs by Western blot analysis; assay type: cell-based
[10] = molecular target: T1, Bromodomain-containing protein 4; assay: Inhibition of BRD4 in human HCT116 cells assessed as induction of autophagy by measuring upregulation of beclin1 expression at 0.2 to 0.5 uM measured after 24 hrs by Western blot analysis; assay type: cell-based
[11] = molecular target: T1, Bromodomain-containing protein 4; assay: Inhibition of BRD4 in human HCT116 cells assessed as induction of autophagy by measuring increase in cleavage of LC3-I to LC3-II measured after 24 hrs by Western blot analysis; assay type: cell-based
[12] = molecular target: T1, Bromodomain-containing protein 4; assay: Inhibition of BRD4 in human HCT116 cells assessed as induction of autophagic flux by measuring accumulation of p62 at 0.5 uM after 24 hrs in presence of auto-phagolysosome inhibitor, bafilomycin-A1 by Western blot analysis; assay type: cell-based
In short: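 HCT-116 cells received 0.5 μM compound with or without bafilomycin-A1 for 24 hours. LC3 and p62 protein were then analysed by western blot.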

[13] = molecular target: T1, Bromodomain-containing protein 4; assay: Inhibition of BRD4 in human HCT116 cells transfected with ATG5 siRNA assessed as activation of AMPK-alpha at 0.5 uM by Western blot analysis; assay type: cell-based
In short: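 HCT-116 cells first transfected with ATG5 siRNA or scramble siRNA; after silencing, exposed to 0.5 µM test agent or normal saline, then ATG5, AMPKα, p-AMPKα, p62 and LC3 protein assessed by western blot.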

[14] = system: HT-29; assay: Cytotoxicity against human HT-29 cells assessed as reduction in cell viability; assay type: functional, cell-based
In short: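 Antiproliferative IC50 values were measured by MTT assay across a panel of colorectal carcinoma cell lines and normal colorectal epithelial cells.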

[15] = system: Mus musculus; assay: Increase in LIFR expression in tumor tissue of BALB/cAnNCrl mouse xenografted with human HCT116 cells at 15 to 30 mg/kg, po administered on day 1 to day 19 measured on day 19 by immunohistochemical analysis; assay type: functional, organism-based
In short: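 HCT-116 xenograft mice were dosed orally at 15 or 30 mg/kg, or 30 mg/kg for reference agents, for 19 days, with vehicle or saline controls. Tumor sections were stained for Ki-67, c-Myc, Ac-H3, BRD4, LC3-II, LIFR and p-STAT3 by immunohistochemistry, and TUNEL staining was used as the apoptosis marker.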

[16] = Toxicity in BALB/cAnNCrl mouse xenografted with human HCT116 cells assessed as effect on body weight at 15 to 30 mg/kg, po administered on day 1 to day 19 […]; assay type: organism-based; conditions: in vivo
In short: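 HCT-116 xenograft mice dosed orally at 15 or 30 mg/kg for 19 days, saline as vehicle control; body weights tracked, and main organs sectioned and H&E-stained at study end.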

[17] = Cmax in Sprague-Dawley rat at 30 mg/kg, po measured up to 1440 mins by UPLC-QTOF/MS analysis; assay type: ADME, organism-based; parameters: dose 30 mg/kg, route oral; conditions: in vivo
[18] = species: Homo sapiens; assay: Inhibition of BRD4/HDAC in human HCT116 cells assessed as increase in IL6 mRNA level at 0.5 uM after 24 hrs by RT-PCR analysis; assay type: cell-based
In short: (§1)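 HCT-116 cells incubated 24 h with test agent (0.5 µM, 2.0 µM or 10 µM depending on compound); IL6, OSM, LIF and CTF1 mRNA levels then quantified.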

[19] = species: Homo sapiens; assay: Inhibition of BRD4/HDAC in human HCT116 cells assessed as increase in OSM mRNA level at 0.5 uM after 24 hrs by RT-PCR analysis; assay type: cell-based; in short: as §1
[20] = species: Homo sapiens; assay: Inhibition of BRD4/HDAC in human HCT116 cells assessed as increase in LIF mRNA level at 0.5 uM after 24 hrs by RT-PCR analysis; assay type: cell-based; in short: as §1
[21] = species: Homo sapiens; assay: Inhibition of BRD4/HDAC in human HCT116 cells assessed as increase in CTF1 mRNA level at 0.5 uM after 24 hrs by RT-PCR analysis; assay type: cell-based; in short: as §1
[22] = molecular target: T1, Bromodomain-containing protein 4; assay: Inhibition of BRD4 in human HCT116 cells assessed as induction of autophagy by measuring LC3-I cleavage to LC3-II at 0.5 uM measured after 24 hrs by Western blot analysis; assay type: cell-based
In short: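 HCT-116 cells were treated for 24 hours with 0.5 μM, 2.0 μM or 10 μM agents. LC3 (LC3-I to LC3-II conversion) and p62 were then detected by western blot.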

pIC50 [1]: 6.15
pIC50 [2]: 5.68
pIC50 [3]: 4.79
pIC50 [4]: < 5.00
pIC50 [5]: < 5.00
pIC50 [6]: 7.34
inhibition [10]: Active
inhibition [11]: Dose-dependent effect
inhibition [12]: inactive
inhibition [13]: Active
inhibition [22]: Active
SMILES: Cc1cc(-c2nc3sc4c(c3c(=O)[nH]2)CCN(C)C4)cc(C)c1OCCCCCC(=O)NO
Activity [7]: 33.2%
inhibition [8]: Active
inhibition [9]: Active
Activity [14]: Active
Activity [15]: inactive
Activity [16]: Non-Toxic
Cmax [17]: 5360 ng/mL
inhibition [18]: Active
inhibition [19]: Active
inhibition [20]: Active
inhibition [21]: Active
